Laboratory results published in article PMC4303873 (Scientific Reports, 2015).

Legend:
Cell viability = assay type: cell-based, human; settings: human, normal human epidermal melanocytes
Procedure, shortened: (§1)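 Normal human epidermal melanocytes grown in Medium 254 with HMGS. Confluent cells trypsinized, resuspended in Melanocyte Growth Medium M2 and seeded at 2 × 10^4 cells/well. After 24 h, exposed to test compound at 5 or 50 μM at 37°C for 72 h. […] Viability read by MTT.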

[1] = test system: Normal human epidermal melanocytes; assay: Cell viability; assay type: cell-based; settings: concentration ranging from 0 to 50 μM
Procedure, shortened: as §1

zebrafish embryos = assay: Zebrafish in vivo assay; settings: for decrease of pigmentation level of zebrafish: 50 μM, 9 to 57 hpf (48 h exposure)
Procedure, shortened: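 Synchronized zebrafish embryos, three per well in 200 μl embryo medium. Test compound solutions (in 1% DMSO), 10–50 μM, added from 9 to 57 hpf (48 h exposure). […] At 57 hpf, embryos anesthetized in tricaine, mounted in 1% methyl cellulose and photographed under a stereomicroscope. Body pigmentation scored by phenotype and by image pixel measurement.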

ICR male mice = assay: Acute oral toxicity study in mice; assay type: in vivo
Procedure, shortened: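 ICR male mice (Crl:CD1), 24 animals randomized into 4 groups of six. Single oral gavage at 1500, 3000 or 6000 mg/kg, or vehicle (4% Tween 80 in water for injection), at 20 ml/kg adjusted to pre-dose body weight. Mortality checked twice daily and clinical signs once daily, SD3–SD14. Body weight taken SD1, SD8 and SD15. Gross necropsy of thoracic and abdominal cavities on SD15.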

mushroom tyrosinase = assay: Mushroom tyrosinase inhibition assay and IC50 determination; assay type: biochemical
[2] = test system: Normal human epidermal melanocytes; assay: Melanin quantification assay in normal human melanocytes; assay type: cell-based; settings: 50 μM, 72 hours
Procedure, shortened: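 Normal human epidermal melanocytes in Medium 254 with HMGS, trypsinized into M2 medium and seeded at 1 × 10^5 cells/well. After 24 h, treated for 72 h at 37°C. […] Cell pellets dissolved in 1N NaOH at 70°C for 1 h and spun at 10,000 × g for 10 min. Supernatant OD405 measured.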

Oc1ccc(CSCc2ccc(O)cc2)cc1 [T1, bis(4-hydroxybenzyl)sulfide]
viability at 72 h, 5 µM (Cell viability): 99.2%
viability at 72 h, 50 µM (Cell viability): 97.2%
cytotoxicity to normal human melanocyte cells [1]: non-cytotoxic
decrease of pigmentation level of zebrafish (zebrafish embryos): about 41.4%
decrease of pigmentation relative to kojic acid (zebrafish embryos; both at 50 μM): 3 fold
adverse side effects in zebrafish (zebrafish embryos; zebrafish, in vivo): without any adverse side effects
dose with no adverse toxic effects (ICR male mice; ICR mice, single oral dose): up to 6000 mg/kg
body weight and body gain versus control mice (ICR male mice; single oral dose 1500, 3000, and 6000 mg/kg): no difference
death and clinical symptoms (ICR male mice; single oral dose 1500, 3000, and 6000 mg/kg, 14 days observation): no death and abnormal clinical symptom
gross lesions at necropsy (ICR male mice; single oral dose 1500, 3000, and 6000 mg/kg, SD15): no observable gross lesion
Ki (mushroom tyrosinase; Dixon plot): 58 ± 6 nM
type of inhibition (mushroom tyrosinase; Dixon plot): strong competitive inhibitor
IC50 (mushroom tyrosinase; L-tyrosine substrate, dopachrome at 475 nm, triplicate): 530 nM

OC[C@H]1O[C@H](Oc2ccc(O)cc2)[C@H](O)[C@@H](O)[C@@H]1O [α-arbutin]
decrease of melanin content [2]: very few or no melanin content decrease

OC[C@H]1O[C@@H](Oc2ccc(O)cc2)[C@H](O)[C@@H](O)[C@@H]1O [β-arbutin]
decrease of melanin content [2]: very few or no melanin content decrease

O=c1cc(CO)occ1O [kojic acid, reference compound]
decrease of pigmentation level of zebrafish (zebrafish embryos): 12.9%
decrease of melanin content [2]: very few or no melanin content decrease
